We go through 15 molecules from ChEMBL document CHEMBL1131532, “Synthesis and structure-activity relationships of carboxyflavones as structurally rigid CysLT1 (LTD4) receptor antagonists” (J Med Chem, 1998).

The first assay concerns the target T1, Cysteinyl leukotriene receptor 1 (Cavia porcellus, UniProt Q2NNR5).
T1 sequence (Q2NNR5 whole entry): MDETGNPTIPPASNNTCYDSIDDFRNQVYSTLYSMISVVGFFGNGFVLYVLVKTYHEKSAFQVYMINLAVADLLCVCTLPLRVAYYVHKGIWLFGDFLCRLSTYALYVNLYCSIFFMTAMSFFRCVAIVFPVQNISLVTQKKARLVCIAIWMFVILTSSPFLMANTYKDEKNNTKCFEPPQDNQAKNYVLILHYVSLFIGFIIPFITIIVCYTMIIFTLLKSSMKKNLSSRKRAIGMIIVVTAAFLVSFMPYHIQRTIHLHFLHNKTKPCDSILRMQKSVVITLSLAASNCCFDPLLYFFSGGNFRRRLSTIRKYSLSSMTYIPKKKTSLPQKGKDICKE
The assay can be described thus: In vitro affinity for CysLT1 receptors on guinea pig lung membranes, measured by displacement of [3H]LTD4. It is filed as tissue-based.
Conditions: not given
The procedure, abridged: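 Guinea pig lung membrane fractions (about 170 µg/mL) with 0.2 nM [3H]LTD4 and test compound in 10 mM PIPES buffer, pH 7.5 (10 mM CaCl2, 10 mM MgCl2, 50 mM NaCl, 2 mM cysteine, 2 mM glycine), 30 min at 22 °C. Stopped with ice-cold Tris-HCl/NaCl, vacuum-filtered, filter radioactivity counted. Means ± SD of three determinations.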
In general, Kd refers to the free concentration of one partner at which half of the binding sites on the other are occupied at equilibrium, for simple one-to-one binding. As to `O=C(O)c1cccc2c(=O)cc(-c3cccc(/C=C/c4ccc5ccccc5n4)c3)oc12`, the Kd was 17 nM.

In turn, `O=C(O)c1ccc2c(=O)cc(-c3cccc(/C=C/c4ccc5ccccc5n4)c3)oc2c1` gave a Kd of 1730 nM. The same measure, in the same setting: in the case of `O=c1cc(-c2cccc(/C=C/c3ccc4ccccc4n3)c2)oc2c(-c3nn[nH]n3)cc(Cl)cc12` it was 11000 nM; in that of `O=C(O)c1cccc2c(=O)cc(-c3ccc(OCc4ccccc4)cc3)oc12`, 55000 nM.

The target of a further assay is T2, Cysteinyl leukotriene receptor 1 (Cavia porcellus) (UniProt Q2NNR5).
T2 sequence (whole entry): T1 sequence (Q2NNR5 whole entry)
Put plainly: In vitro inhibition of [3H]LTD4 binding to CysLT1 receptors on guinea pig lung membranes. It is filed as tissue-based. Also on record: concentration or dose not given beside the values. The following applies: concentration not given here. The method in brief: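 Guinea pig lung membrane fractions (about 170 µg/mL) with 0.2 nM [3H]LTD4 and test compound in 10 mM PIPES buffer, pH 7.5 (10 mM CaCl2, 10 mM MgCl2, 50 mM NaCl, 2 mM cysteine, 2 mM glycine), 30 min at 22 °C. Stopped with ice-cold Tris-HCl/NaCl, vacuum-filtered, filter radioactivity counted. Means ± SD of three determinations. Percent inhibition taken at 10^-5 M where no KD obtained.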
What is called inhibition is the percentage by which the read-out fell short of the control. `O=C(O)c1cccc2c(=O)cc(-c3cccc(OCc4ccccc4)c3)oc12` gave an inhibition of 50%. `CCOC(=O)c1cccc2c(=O)cc(-c3ccc(OCc4ccc5ccccc5n4)cc3)oc12` registered an inhibition of 32%.

`CCOC(=O)c1cccc2c(=O)cc(-c3cccc(OCc4ccc5ccccc5n4)c3)oc12` registered an inhibition of 38%. Regarding `O=C(O)c1ccc2oc(-c3ccc(/C=C/c4ccc5ccccc5n4)cc3)cc(=O)c2c1`, the inhibition was determined as 28%.

On to `O=C(O)c1ccc2oc(-c3ccc(OCc4ccccc4)cc3)cc(=O)c2c1`, for which the inhibition was 23%.

Turning to `N#Cc1cc(Cl)cc2c(=O)cc(-c3cccc(/C=C/c4ccc5ccccc5n4)c3)oc12`, the inhibition turned out to be 0%. For the molecule `O=C(O)c1cccc2c(=O)cc(-c3ccc(OCc4ccc5ccccc5c4)cc3)oc12`, the inhibition came out at 32%.

The species entered for another assay is Cavia porcellus. Put plainly: Ex vivo inhibition of LTD4 induced contraction of guinea pig ileum. It is filed as functional.
Conditions: not given
The method in brief: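 Ileum segments (2 cm) from male guinea pigs, mounted open-lumen on a transducer. Compounds in DMSO, 10^-5 to 3.0 × 10^-9 M, preincubated 30 min, then contraction evoked by 10^-8 M LTD4. Indomethacin (10^-6 M) added to the bath 10 min before LTD4.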
One may read the IC50 as the point on the concentration scale where inhibition reaches its midpoint. The molecule `Cc1cc(C(=O)O)c2oc(-c3cccc(/C=C/c4ccc5ccccc5n4)c3)cc(=O)c2c1` displayed an IC50 of 28 nM. Still for that read-out and setting: in the case of `O=C(O)c1cccc2c(=O)cc(-c3cccc(/C=C/c4ccc5ccccc5n4)c3)oc12` it was 42 nM. The same measure, in the same setting: in the case of `O=C(O)c1cc(Br)cc2c(=O)cc(-c3cccc(/C=C/c4ccc5ccccc5n4)c3)oc12` it was 100 nM; in that of `O=C(O)c1cc(Cl)cc2c(=O)cc(-c3cccc(/C=C/c4ccc5ccccc5n4)c3)oc12`, 15 nM; in that of `O=C(O)c1cc(Br)cc2c(=O)cc(-c3cccc(OCc4ccc5ccccc5n4)c3)oc12`, 61 nM.
